Screening data (PubChem BioAssay)
CYP2C19 inhib – blockers of cytochrome P450 2C19 activity – biochemical, luminescence, ADME assay, primary screen | P33261 | CYP2C19 Supersomes, luciferin-H EGE luminescence, 30 min | inhibition, % at 5 µM | 21% of 96,000 active | AID 778, 2007;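 active = CYP2C19 inhibition above a set limit at 5 µM in the primary screen, cut at about 50% in these data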;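 also: plate controls were negative control wells for no effect and 2.5 mM tranylcypromine positive control for full effect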
CYP2C9 inhib – blockers of cytochrome P450 2C9 activity – biochemical, luminescence, ADME assay, primary screen; P11712; CYP2C9 Supersomes, luciferin-H conversion; inhibition, % at 5 µM; 20% of 96,000 active; AID 777, 2007;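 active = blocking of liver enzyme CYP2C9 beyond about 50% at 5 µM, limit read from the data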
Target sequence (P11712 whole entry, looked up): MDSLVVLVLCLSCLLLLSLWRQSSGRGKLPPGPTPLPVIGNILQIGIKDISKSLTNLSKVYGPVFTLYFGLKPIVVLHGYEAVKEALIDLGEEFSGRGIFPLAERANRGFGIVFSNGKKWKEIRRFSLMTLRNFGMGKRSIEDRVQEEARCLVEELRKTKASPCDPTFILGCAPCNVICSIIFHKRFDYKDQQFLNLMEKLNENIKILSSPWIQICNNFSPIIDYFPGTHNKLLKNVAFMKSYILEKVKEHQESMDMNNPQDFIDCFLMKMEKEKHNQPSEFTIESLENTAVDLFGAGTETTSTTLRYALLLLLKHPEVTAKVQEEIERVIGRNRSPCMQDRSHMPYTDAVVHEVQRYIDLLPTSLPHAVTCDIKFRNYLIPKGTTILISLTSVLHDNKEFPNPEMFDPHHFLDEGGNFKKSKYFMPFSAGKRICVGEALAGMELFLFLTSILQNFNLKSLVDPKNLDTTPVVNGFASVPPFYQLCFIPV
CYP2C9 activ – human CYP2C9 activators, primary screen, biochemical, luminescence | 1.4% of 96,000 active | AID 1024, 2008 | activation factor at 5 µM | recombinant CYP2C9, luciferin-H conversion; active compounds read high; factor 1 = untreated enzyme, 0 = blocked;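 active = activation factor of 2 or more for CYP2C9 at a 5 µM dose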;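 also: 0 = sulfaphenazole-blocked wells and 1 = vehicle-only wells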
tolC growth inh – growth inhibitors of E. coli tolC mutant, primary screen, strain BW25113 ΔtolC::kan, 384-well; OD615; growth inhibition, % at 10 µM (by protocol); 2.2% of 65,000 active;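 active = growth inhibition at or above a cutoff equal to the mean over every tested compound plus 3 SD, cut at about 60% in these data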;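 also: growth measured after 20 h incubation at 37 °C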
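Test system – E. coli BW25113 ΔtolC::kan, tolC deletion mutant strain · Detection – OD at 615 nm · Buffer or medium – LB with kanamycin 50 µg/mL · Times – 20 h compound exposure of bacteria at 37 °C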
E coli WT exp – growth inhibitors of wild-type E. coli, primary screen, strain BW25113, expanded library, OD600; OD600 absorbance; growth inhibition, % at 100 µM; 0.15% of 98,000 active; AID 710, 2007;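 active = growth inhibition above about 50% at one test dose, limit read from the data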;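 also: growth measured after 20 h incubation at 37 °C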
CYP2C19 activ – human CYP2C19 activators, primary screen, biochemical, luminescence | AID 1025, 2008 | activation factor at 5 µM | 96,000 tested, under 10 active | recombinant CYP2C19, luciferin-H EGE luminescence; active compounds read high; 0 = fully inhibited enzyme, 1 = untreated enzyme;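 active = activation factor of at least 2 at 5 µM in the primary screen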;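 also: 0 = wells with 2.5 mM tranylcypromine and 1 = vehicle-only wells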
Numbers without * were called inactive; · = not tested or not shown. Rows were chosen to be rich in hits. Some 29% of all compounds tested hit in one or more screens of this group.

SMILES	CYP2C19 inhib	CYP2C9 inhib	CYP2C9 activ	tolC growth inh	E coli WT exp	CYP2C19 activ
COc1ccccc1N1CCN(C(c2cccs2)c2nnnn2C2CCCC2)CC1 (stereo not drawn)	94*	88*	0.1	26	-4	0.1
O=C1CC(N2CCC(c3nc4ccccc4s3)CC2)C(=O)N1 (stereo not drawn)	-14	-16	1.2	-9	1	1.1
COc1ccc(C2C(C#N)=C(N)Oc3c2oc(CO)cc3=O)c(OC)c1OC (stereo not drawn)	6	17	0.8	-28	2	0.9
O=c1c2[nH]c3ccccc3c2ncn1CCN1CCCCC1	15	-6	1.1	-27	2	0.9
COc1ccc(C(=O)Nc2ccccc2C(=O)NCc2ccco2)cc1OC	20	36	0.6	3	-10	0.8
COc1ccccc1NC(=O)CSc1nnc(-c2ccc(C)cc2)o1	-1	-1	1	-10	·	1
COc1ccc(N2CCN(c3nc(NCCO)nc(N4CCOCC4)n3)CC2)cc1	59*	80*	0.2	3	5	0.4
CCCCCCn1c(N2CCN(c3ccccc3)CC2)nc2c1c(=O)n(C)c(=O)n2C	34	34	0.7	80*	-23	0.7
COc1ccc(NCc2ccc(OC)c(OC)c2)cc1	73*	14	0.9	-4	3	0.3
O=C(O)c1oc2ccc(Br)cc2c1-n1cccc1	-10	-4	1	35	·	1.1
CC(Nc1ccc(Br)cn1)c1cc(Cl)ccc1O (stereo not drawn)	82*	86*	0.1	100*	20	0.2
CC(CNC(=O)c1cc(Cl)ccc1[N+](=O)[O-])NC(=O)c1cc(Cl)ccc1[N+](=O)[O-] (stereo not drawn)	7	3	1	·	4	0.9
O=c1c2ccccc2nc(SCc2ccccc2)n1Cc1ccco1	9	37	0.6	35	-9	0.9
OCCN(Cc1ccccc1)Cc1cccc(C(F)(F)F)c1	73*	20	0.8	3	12	0.3
Cc1nc(SCC(=O)NC(C)c2ccccc2)c2oc3ccccc3c2n1 (stereo not drawn)	64*	80*	0.2	·	-8	0.4
Cc1nc(SCC(=O)Nc2ccc(F)cc2)c2oc3ccccc3c2n1	40	84*	0.2	12	-5	0.6
CCOc1ccc(NC2=NCC(=O)N2Cc2cccs2)cc1	6	14	0.9	·	6	0.9
CCOC(=O)N1CCC(N2Cc3cccc(C(=O)O)c3C2=O)CC1	4	38	0.6	-9	-5	1
O=C(CN1CCC(C(O)(c2ccccc2)c2ccccc2)CC1)Nc1cc(Cl)ccc1Cl	17	65*	0.4	·	-13	0.8
CC/C(=N\OC(=O)c1ccc(OC(C)C)cc1)c1ccc(C)cc1	73*	62*	0.4	·	-8	0.3
CCOc1ccc2nc(NC(=O)Cn3cnc4c3c(=O)n(C)c(=O)n4C)sc2c1	69*	15	0.9	28	-9	0.3
O=C(CCSc1nnc2ccccn12)Nc1ccc(F)cc1	-2	-12	1.1	-11	8	1
COc1ccc(C(=O)CSc2nn3c(=O)c(C(C)(C)C)nnc3s2)cc1	14	27	0.7	-4	5	0.9
CN1CCN(S(=O)(=O)c2ccc(-c3noc(C4CCN(S(C)(=O)=O)CC4)n3)cc2)CC1	-5	-9	1.1	-18	27	1.1
COC(=O)C1=C(C(=O)OC)SC(=C2C(=S)C(C)(C)N(C(=O)CC(C)C)c3ccccc32)S1	70*	29	0.7	·	-2	0.3
SMILES	CYP2C19 inhib	CYP2C9 inhib	CYP2C9 activ	tolC growth inh	E coli WT exp	CYP2C19 activ
Cc1nn(-c2ccccc2)c(C)c1/C=N/NC(=O)c1cc(C(C)(C)C)[nH]n1	27	58*	0.4	·	4	0.7
COc1cccc(N(C(=O)Cn2nnc(-c3ccc(C)cc3)n2)C(C(=O)NC(C)(C)C)c2c[nH]c3ccccc23)c1 (stereo not drawn)	40	88*	0.1	·	-16	0.6
CC(=O)N1CCC(C(=O)Nc2ccccc2)(N(Cc2ccccc2)C(=O)c2cccnc2)CC1	1	-3	1	-12	-6	1
NC(=O)C1CCN(C(=O)C2CCN(S(=O)(=O)c3ccccc3)CC2)CC1	-12	17	0.8	-11	-2	1.1
Cc1ccc(NC(=O)c2cc(N3CCOCC3)nc3ccccc23)cc1	4	36	0.6	13	-6	1
COc1ccc(CNc2ccc(C(=O)O)cc2)cc1	-12	6	0.9	-22	-11	1.1
O=S(=O)(Nc1ccc(-c2nc3cccnc3s2)cc1)c1cccs1	24	83*	0.2	18	-4	0.8
Cc1cc(C)n(Cc2ccc(NC(=O)c3ccc(COc4ccccc4Br)cc3)cc2)n1	31	77*	0.2	·	-12	0.7
CCC(=O)Oc1ccc(/C(CC)=C(\CC)c2ccc(OC(=O)CC)cc2)cc1	·	·	·	5	·	·
CN(C)C(=O)NC(Nc1ccc(Cl)cc1Cl)C(Cl)(Cl)Cl (stereo not drawn)	87*	65*	0.3	·	11	0.1
CCCC(=O)O[C@H]1C[C@@H](C)N(C(=O)c2ccccc2)c2ccc(C)cc21	58*	63*	0.4	·	10	0.4
CCOC(=O)c1ccccc1NC(=O)CC1SC(=NC)N(C)C1=O (stereo not drawn)	17	-13	1.1	6	-2	0.8
O=C1NC2(CCCCC2)N=C1c1ccc(Br)cc1	57*	20	0.8	·	-2	0.4
CCCCCn1c(C(Cc2ccccc2)NC(=O)COC)nc2ccccc21 (stereo not drawn)	63*	42	0.6	·	1	0.4
CCN(CC)S(=O)(=O)c1ccc(C(=O)Nc2c3c(nn2C(C)(C)C)CS(=O)(=O)C3)cc1	-3	76*	0.2	-10	3	1
COc1ccccc1-c1nnc(SCC(=O)Nc2ccc(S(N)(=O)=O)cc2)n1C	38	76*	0.2	·	6	0.6
C=CCc1ccccc1OCCn1ccnc1	92*	85*	0.1	8	8	0.1
CCCC1=C(C(=O)OCC)C(c2cccs2)C(C#N)=C(N)O1 (stereo not drawn)	79*	67*	0.3	·	2	0.2
Cc1ccnn2cc3c(=O)n(C)c(=O)n(C)c3c12	-2	17	0.8	·	4	1
CCc1nn(CCCC(=O)N2CCc3ccccc3C2)c(=O)c2cc3occc3n12	80*	8	0.9	13	-3	0.2
COc1cc2[nH]c(=O)n(CCCCCC(=O)NCCCN3CCC(C)CC3)c(=O)c2cc1OC	·	·	·	-18	1	·
CC(=O)n1c(Cl)c(NC(=O)CCl)c2ccccc21	15	7	0.9	·	3	0.9
Cc1cccc(-n2nnc(C(=O)NCc3ccccn3)c2N)c1	1	-24	1.2	-9	2	1
O=C(CSc1ncc(-c2ccc(F)cc2)[nH]1)NCc1ccco1	44	18	0.8	11	6	0.6
CCCn1nnnc1NC(=O)CSc1ccc(Cl)cc1	82*	66*	0.3	75*	17	0.2
Cn1c(=O)[nH]c(=O)c2c1nc(SCCN1CCOCC1)n2CCCc1ccccc1	23	67*	0.3	-19	-5	0.8
